The text below walks through data of ChEMBL document CHEMBL1126644, “Structure-activity relationships in the trans-hexahydroindolo[4,3-ab]phenanthridine ("benzergoline") series. 2. Resolution, absolute configuration, and dopaminergic activity of the selective D1 agonist CY 208-243 and its implication for an "extended rotamer-based dopamine receptor model"” (1993).

Molecules are shown by their SMILES.

A short description of test [1]: In vitro potency against adenylate cyclase in bovine retina. The test is classed as tissue-based. Summed up:
(§1)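 Dopamine-sensitive adenylate cyclase assay on bovine retina tissue. Values are means of two to six independent experiments, each run in triplicate.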

The species entered for test [2] is Bos taurus. The experiment in a line: In vitro percent maximal stimulation relative to dopamine (125 uM) in bovine retina. Type of test: functional. In short, it runs like this: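 Bovine retina adenylate cyclase stimulation, expressed as a percentage of the maximal effect produced by 125 μM dopamine.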
The species entered for test [3] is Rattus norvegicus. Briefly: Tested in vitro for percent maximal inhibition in rat striatal slices (% of control) expressed as change of S2/S1 versus control at 1 uM.
For test [4], the species on record is Rattus norvegicus. The experiment in a line: In vitro potency in rat striatal slices by electrically evoked acetylcholine release. Type of test: functional.
The species named for test [5] is Rattus norvegicus. The experiment in a line: Tested in vitro for percent maximal inhibition in rat striatal slices (% of control) expressed as change of S2/S1 versus control at 1 uM. The source holds these as a separate data set.
Test [6] is described as follows: Compound was evaluated for in vitro potency against adenylate cyclase in bovine retina. The test is classed as tissue-based. Summed up:
as §1

What is called inhibition is the percentage by which the read-out fell short of the control. The low end stands for a weak effect, the high end for a strong effect.

Turning to `Oc1ccc([C@@H]2CNCc3ccccc32)cc1O`, the pD2 in test [1] is 6. The “Relative to DA” value in test [2] was found to be 86%. In test [3], this compound displayed an inhibition at 1 µM of 0%.

Consider `CN1CCC[C@@H]2c3cccc4[nH]cc(c34)C[C@H]21`, for which the values for the pD2 in test [1] and in test [4] were 5.2 and 7.5, respectively. Further, the “Relative to DA” value in test [2] is 24%. The same compound yielded an inhibition at 1 µM in test [3] of 30%.

In the case of `CN1CCC[C@@H]2Cc3c(O)cccc3C[C@H]21`, the pD2 is 6.15 in test [1] and 7.3 in test [4]. Further, the “Relative to DA” value in test [2] came out at 14%. The inhibition at 1 µM in test [3] was determined as 62%.

For the compound `CN1Cc2ccccc2[C@@H]2c3cccc4[nH]cc(c34)C[C@H]21` (racemic) [listing 1 of 2 here], the “Relative to DA” value in test [2] came out at 57%. In test [5], this compound returned an inhibition at 1 µM of 0%.

Take `CN1Cc2ccccc2[C@@H]2c3cccc4[nH]cc(c34)C[C@H]21` (racemic) [listing 2 of 2 here]: the pD2 in test [1] was determined as 6.1.

As to `CN1Cc2ccccc2[C@@H]2c3cccc4[nH]cc(c34)C[C@H]21` (stereo in doubt) [listing 1 of 2 here], in test [2], the “Relative to DA” value amounted to 68%.

`CN1Cc2ccccc2[C@@H]2c3cccc4[nH]cc(c34)C[C@H]21` (stereo in doubt) [listing 2 of 2 here] came in with a pD2 in test [6] of 6.9.

As to `CN1Cc2ccccc2[C@@H]2c3cccc4[nH]cc(c34)C[C@H]21` (stereo in doubt; (+)-1), the “Relative to DA” value in test [2] worked out at 0%.

As for `CN1CCc2cccc3c2[C@H]1Cc1ccc(O)c(O)c1-3` [APOMORPHINE], the pD2 in test [1] stood at 6.2; in test [4] it was 7.5. The “Relative to DA” value in test [2] is listed as 38%. In test [3], this compound returned an inhibition at 1 µM of 85%.

In test [1], `Oc1cc2c(cc1O)C(c1ccccc1)CNCC2` (centres undefined) [SKF-38393] registered a pD2 of 6.6. For the same compound, in test [2], the “Relative to DA” value is listed as 58%. The compound further yielded an inhibition at 1 µM in test [3] of 0%.
